The values that follow come from ChEMBL document CHEMBL1221230, “Inhibition of eukaryotic translation elongation by cycloheximide and lactimidomycin” (Nat Chem Biol, 2010).

The subject of assay [1] is Saccharomyces cerevisiae. Kind of assay: Antimicrobial activity against Saccharomyces cerevisiae JB503. The format is functional, organism-based. An outline of the steps: (§1)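 Four isogenic S. cerevisiae strain pairs, each differing only by presence or absence of cyh2, exposed to varying compound concentrations; growth read by optical density; IC50 derived per strain, resistance as ratio between paired strains.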

A short description of assay [2]: Inhibition of elF4A-mediated renilla luciferase translational activity at 0.02 to 5 uM in presence of EMCV IRES element.
Assay [3] has as its system Jurkat. The assay is described as follows: Antiproliferative activity against human Jurkat cells assessed as incorporation of [3H]thymidine in nuclear DNA at 2.5 uM after 24 hrs by scintillation counting. The format is functional, cell-based. The procedure, abridged:
(§2)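 Each of three tumour cell lines incubated with compound at 2.5 μM for 24 h, then [³H]thymidine added to monitor DNA synthesis; initial proliferation screen.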

In assay [4] the test system is MDA-MB-231. The assay is described as follows: Antitumor activity against human MDA-MB-231 cells xenografted in nude mouse assessed as inhibition of tumor growth at 0.6 mg/kg, sc qd for 1 month administered post tumor implantation. It counts as functional, organism-based. Also on record: dose 0.6 mg/kg. The procedure, abridged: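 Two million MDA-MB-231 cells injected subcutaneously into female nude mice; once tumours palpable, compound 0.6 mg/kg or solvent given daily for one month; tumour growth followed.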
On the technique in general: Xenograft models place foreign cells or tissue in a host animal.

The subject of assay [5] is Hs-578T. Kind of assay: Anticancer activity against human Hs 578T cells after 24 hrs by [3H]thymidine incorporation assay. The format is functional, cell-based. For orientation: Dividing cells build labelled thymidine or BrdU into new DNA.
Assay [6] deals with HeLa. Kind of assay: Antiproliferative activity against human HeLa cells assessed as incorporation of [3H]thymidine in nuclear DNA at 2.5 uM after 24 hrs by scintillation counting. It counts as functional, cell-based. An outline of the steps:
as §2

Assay [7] deals with HeLa. Kind of assay: Inhibition of transcriptional activity in human HeLa cells assessed as [3H]uridine utilization after 2 hrs by scintillation counting. It counts as functional, cell-based. The procedure, abridged:
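HeLa cells incubated 2 h with varying compound concentrations plus [³⁵S]cysteine/methionine (translation) or [³H]uridine (transcription). Protein synthesis: scintillation counting of TCA-precipitated protein on PVDF membrane. Transcription: scintillation counting of nucleic acids bound to GF/C glass fibre filter.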

In assay [8] the test system is MCF7. The assay is described as follows: Anticancer activity against human MCF7 cells after 24 hrs by [3H]thymidine incorporation assay. The format is functional, cell-based.
Assay [9] relates to MDA-MB-231. Kind of assay: Antiproliferative activity against human MDA-MB-231 cells assessed as incorporation of [3H]thymidine in nuclear DNA at 2.5 uM after 24 hrs by scintillation counting. It counts as functional, cell-based. An outline of the steps: as §2
For assay [10], the system named is Saccharomyces cerevisiae. The assay is described as follows: Fold resistance, ratio of IC50 for Saccharomyces cerevisiae BY686 expressing ribosomal protein cyh2 and harboring mutation in rpl28 to IC50 Saccharomyces cerevisiae JB503. The format is functional. An outline of the steps: as §1
Assay [11] deals with HCC1937. The assay is described as follows: Anticancer activity against human HCC1937 cells after 24 hrs by [3H]thymidine incorporation assay. The format is functional, cell-based.
A short description of assay [12]: Inhibition of elF4A-mediated renilla luciferase translational activity at 200 to 2000 nM in presence of HCV IRES element.

Each structure is given as a SMILES string. Activity calls are given as the source filed them. The calls are words filed in the database; no cut-off is given here.

Usually IC50 stands for the point on the concentration scale where inhibition reaches its midpoint. Take `C/C(=C\[C@H](C)C(=O)C[C@H](O)CC1CC(=O)NC(=O)C1)[C@@H]1OC(=O)/C=C/CC/C=C/C=C\[C@@H]1C` [LACTIMIDOMYCIN]: the results for the IC50 in assay [1] and in assay [7] were 58 nM and more than 10000 nM, respectively. For the same molecule, the inhibition entry in [2] and in assay [12] was “Active” throughout. Besides, the result in assay [3], in assay [6] and in assay [9] was inactive. In addition, the outcome in [4], in assay [5], in [8] and in [11] was Active. The “Ratio IC50” value in assay [10] is reported as 10.3.
